# According to PubChem BioAssay AID871 (The Scripps Research Institute Molecular Screening Center, 2007):
# Out of some 190,000 compounds screened, about 1,800 (0.95%) were called active. This is one part of a sample in which actives are shown more often than they occur.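 How the source made its calls: active means activation above the screen-wide mean of compound activation plus 3 SD (cut at about 130% in these data); inactive means the rest.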
# Test: IL-6 driven STAT3 reporter potentiators, primary screen, U3A cells, luciferase, luminescence, MLSCN library (AID 871);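 further: 0% = background luminescence of wells with medium and substrate only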
# Conditions: IL-6 STAT3-luciferase reporter, at 5.6 µM, stronger effect = higher value
# Outline: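 Test system: STAT3-luciferase reporter U3A cells; Detection: reporter luminescence signal; Times: 1 h compound pre-exposure, 6 h IL-6 stimulation, 37 °C; Benchmarks: IL-6-only high control; Also added: IL-6 stimulus at 33 ng/mL final.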
row,SMILES,activation (% of control)
1,COc1cc(-n2c(=S)[nH]c3ccc(C)cc3c2=O)c(Cl)cc1Cl,156% (active)
2,CC1=CC(=Cc2sc3ccccc3[n+]2C)C=C(C)O1,30.2% (inactive)
3,CCOP(=S)(OCC)SCOC(=O)NCC(=O)OC,106% (inactive)
4,CCC/C(=N\O)c1c[nH]c2ccccc12,153% (active)
5,N#CC1=C(N)Oc2c(c(=O)oc3ccccc23)C1c1ccccc1OC(=O)c1cccs1 (stereo not given),106% (inactive)
6,CCOc1ccc(CN(CCCl)CCCl)cc1C(=O)OC,96.4% (inactive)
7,CC(=O)c1c(C)n(C(C)C)c2ccc(O)cc12,102% (inactive)
8,O=C(Nc1cccc2ccccc12)N1CCC2(CC1)OCCO2,105% (inactive)
9,CCOCCc1c(O)[nH]c(=S)[nH]c1=O,99.3% (inactive)
10,C/C(CCc1c[nH]c2ccccc12)=N\O,98% (inactive)
